For one experiment, the system named is Staphylococcus aureus. As to the kind of experiment: Antibacterial activity against methicillin-resistant Staphylococcus aureus clinical isolates from cystic fibrosis patients assessed as growth inhibition by CLSI broth microdilution method. (In general: Dilution methods test growth across graded concentrations, often in twofold steps.)
Experiment [1] in a line: Antioxidant activity assessed as resorcinol equivalent of peroxy radical scavenging activity at pH 2.2 by BR assay. The class given is functional. In a few lines:
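Briggs-Rauscher oscillating reaction thermostated at 25.0 °C. The resorcinol standard line was checked before each series. Relative antioxidant activity is taken from the sample and resorcinol concentrations that give the same effect.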

Experiment [2] is described as follows: Antioxidant activity assessed as trolox equivalent of ABTS radical scavenging activity at pH 7.4 after 6 mins by TEAC assay. Format: functional. In a few lines:
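ABTS radical cation preformed with K₂S₂O₈ in PBS, pH 7.4. Diluted radical solution mixed with sample dissolved in DMSO; absorbance at 734 nm read exactly 6 min later at 30.0 °C. A DMSO blank was run, and the Trolox standard was treated the same way and checked before each series. Activity is given as a ratio to Trolox with its standard error.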

The subject of experiment [3] is Radical scavenging activity. Kind of experiment: Antioxidant activity assessed as trolox equivalent of DPPH radical scavenging activity after 15 mins by spectroscopic analysis. Format: functional. In a few lines: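 Absorbance at 515 nm of methanolic DPPH radical read before (A₀) and 15 min after (Af) adding sample. Inhibition % = (1 − Af/A₀) × 100. Plots of % inhibition vs concentration were fitted with lines through the origin and compared with the Trolox standard.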

Experiment [4] can be described thus: Antioxidant activity assessed as Fe (II) equivalent of (TPTZ)2Fe3+ reducing activity after 4 mins by FRAP assay. Format: functional. In a few lines:
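FRAP reagent made from TPTZ and FeCl₃ in aqueous acetate buffer. Reagent and diluted sample mixed in a cuvette; absorbance of the blue Fe²⁺ complex at 593 nm read exactly 4 min later at 25.0 °C. Four or five sample concentrations tested. Slope of absorbance vs concentration divided by the FeSO₄ standard slope gives activity in mmol equiv Fe²⁺.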

Experiment [5] in a line: Antioxidant activity of the compound by voltammetric analysis. The class given is functional.
The test system of experiment [6] is Radical scavenging activity. As to the kind of experiment: Antioxidant activity assessed as trolox equivalent of DPPH radical scavenging activity by spectroscopic analysis. The class given is functional. (The DPPH test is a chemical assay of radical scavenging.)

Values after ≈ are worked out from the molar mass of the structure shown. Active and inactive are the calls of the source.

As a reminder, the MIC50 is an inhibitory concentration at the 50% level, which refers to growth in some studies and to a panel of isolates in others. The term MIC90 denotes an inhibitory concentration at the 90% level, which refers to growth in some studies and to a panel of isolates in others. In general, MIC refers to the smallest concentration in the dilution series that meets the test's criterion for growth inhibition.

For `CO/N=C(\C(=O)N[C@@H]1C(=O)N2C(C(=O)O)=C(CSc3nc(=O)c(O)nn3C)CS[C@H]12)c1csc(N)n1` [CEFTRIAXONE], in the experiment with Staphylococcus aureus, the MIC50 was determined as 8 µg/mL (≈ 14.4 µM) and the MIC90 is greater than 128 µg/mL.

For the compound `CCOCOc1c(OC)cc(C(=O)O[C@H](C)[C@H]2C(=O)N(SC)[C@@H]2OC(C)=O)cc1OC`, the Activity in experiment [1] amounted to 0.7 µM. Further, the outcome in experiment [2], in experiment [3] and in experiment [4] was inactive.

On to `CC(=O)SC1CC(=O)N1` (stereo not drawn), for which the MIC50 in the experiment with Staphylococcus aureus came to 32 µg/mL (≈ 220 µM). The MIC90 with Staphylococcus aureus came out at 64 µg/mL (≈ 441 µM). Besides, the result in experiment [1], in experiment [2], in experiment [3], in experiment [5] and in experiment [4] was inactive.

On to `O=C1O[C@H]([C@@H](O)CO)C(O)=C1O`, for which the Activity in experiment [6] was 1100 µM.

With `CO/N=C(\C(=O)N[C@@H]1C(=O)N2C(C(=O)O)=C(COC(C)=O)CS[C@H]12)c1csc(N)n1` [CEFOTAXIME], in the experiment with Staphylococcus aureus, the MIC50 is 128 µg/mL (≈ 281 µM) and the MIC90 is greater than 128 µg/mL.

As for `COc1cc(C(=O)O[C@H](C)[C@H]2C(=O)N(SC)[C@@H]2OC(C)=O)cc(OC)c1O`, the MIC50 with Staphylococcus aureus is 64 µg/mL (≈ 160 µM). In addition, the MIC90 in the experiment with Staphylococcus aureus turned out to be 128 µg/mL (≈ 320 µM). In addition, the Activity in experiment [1] turned out to be 1.8 µM; in experiment [2] it was 0.037 mmol; in experiment [3] it was 0.0091 mmol; in experiment [4], 0.19 mmol.

With `CSN1C(=O)[C@H]([C@@H](C)O)[C@H]1OC(C)=O`, in the experiment on Staphylococcus aureus, the MIC50 came to 64 µg/mL (≈ 292 µM). Also, the MIC90 with Staphylococcus aureus is greater than 128 µg/mL. Moreover, the outcome in experiment [1], in experiment [2], in experiment [3] and in experiment [4] was inactive.

Take `CC(O[Si](C)(C)C(C)(C)C)[C@H]1C(=O)N/C1=C\C(=O)Sc1ccccc1` (stereo partly drawn): the result in experiment [5] was inactive.

For `CSN1C(=O)CC1SC(C)=O` (stereo not drawn), the MIC in the experiment with Staphylococcus aureus turned out to be 16 µg/mL (≈ 83.6 µM). Further, the MIC50 with Staphylococcus aureus was determined as 16 µg/mL (≈ 83.6 µM). For the same compound, the MIC90 with Staphylococcus aureus worked out at 32 µg/mL (≈ 167 µM). In addition, the outcome in experiment [1], in experiment [2], in experiment [3] and in experiment [4] was inactive.

For the compound `CSN1C(=O)C[C@@H]1OC(C)=O`, the MIC with Staphylococcus aureus came to 32 µg/mL (≈ 183 µM). Further, the MIC50 with Staphylococcus aureus came out at 32 µg/mL (≈ 183 µM). Further, in the experiment with Staphylococcus aureus, the MIC90 amounted to 64 µg/mL (≈ 365 µM). Also, the result in experiment [1], in experiment [2], in experiment [3] and in experiment [4] was inactive.

On to `CSN1C(=O)[C@H]([C@@H](C)O)[C@H]1SC(C)=O`, for which, in the experiment on Staphylococcus aureus, the MIC50 stood at 64 µg/mL (≈ 272 µM). Also, the MIC90 in the experiment on Staphylococcus aureus came to 128 µg/mL (≈ 544 µM). Further, the result in experiment [1], in experiment [2], in experiment [3] and in experiment [4] was inactive.

For the compound VITAMIN E, in experiment [6], the Activity was 500 µM.

As for `CSN1C(=O)[C@H]([C@@H](C)OC(=O)/C=C/c2ccc(O)c(O)c2)[C@H]1OC(C)=O`, the MIC50 in the experiment on Staphylococcus aureus stood at 64 µg/mL (≈ 168 µM). Further, in the experiment on Staphylococcus aureus, the MIC90 is 64 µg/mL (≈ 168 µM). The Activity was found to be 1.95 µM in experiment [1], 0.98 mmol in experiment [2], 1.23 mmol in experiment [3] and 1.98 mmol in experiment [4].

For `CSN1CCC1=O`, the outcome in experiment [5] was inactive.

`CSN1C(=O)[C@H]([C@@H](C)OC(=O)c2ccc(O)c(O)c2)[C@H]1OC(C)=O`: in the experiment on Staphylococcus aureus, the MIC50 was 128 µg/mL (≈ 360 µM). Moreover, the MIC90 in the experiment with Staphylococcus aureus was greater than 128 µg/mL. Also, the Activity is 0.38 µM in experiment [1], 1.23 mmol in experiment [2], 1.96 mmol in experiment [3] and 1.91 mmol in experiment [4].

Values taken from ChEMBL document CHEMBL2311373, “Monocyclic β-lactams as antibacterial agents: facing antioxidant activity of N-methylthio-azetidinones” (2013).
